From publication PMC6583897 (International journal of pharmaceutics, 2018)
pIC50: −log10 of the molar value. Values belong to the molecule of their own block, whether it stands above or below them.

Key:
[1] = tested on: CYP3A4; conditions: ref Yao et al., 2006; cited from earlier work
[2] = tested on: HIV-1NL-43; assay: Antiviral activity in vitro, TZM-bl luciferase reporter assay; type: cell-based; conditions: for pIC50: Human immunodeficiency virus 1, TZM-bl, 48 h; for times more potent than free parent drug (IC50 ratio): TZM-bl cells, vs free FTC or free EVG
[3] = Pharmacokinetic evaluation after intramuscular injection, plasma LC/MS; type: in vivo, CD-1 mice; conditions: female, CD-1, mouse, im, 1000 mg/kg
[4] = Hydrolytic release curves, pH 7.4 PBS, 37 °C; type: physicochemical; conditions: 1 mg/mL, UV-vis
Outline: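 Test conjugates at 1 mg/mL were hydrolysed in 0.1 M phosphate-buffered saline, pH 7.4, with continuous stirring at 37 °C, in triplicate. Samples were taken at 1, 3, 7, 10, 14, 17, 21, 24, 28, 31, 35 and 42 days. Released parent drug was measured by UV absorbance at 300 nm or 320 nm, depending on the drug. Data are mean ± standard deviation (n = 3).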

[5] = ref Ho et al., 2018; cited from earlier work
[6] = tested on: HIV; conditions: ref Agarwal et al., 2013; cited from earlier work

SMILES: CC/C=C\C/C=C\C/C=C\C/C=C\C/C=C\C/C=C\CCC(=O)O [DHA (Docosahexaenoic acid), Docosahexaenoic acid]
inhibitory potency against CYP3A4 among available PUFA options [1]: greater inhibitory potency

pIC50 [2]: 4.51 | AUC(0-t) [3]: 48300 ng·h/mL | Cmax [3]: 1750 ng/mL | half-life [3]: 9.75 h | k el [3]: 1.97e-05 s⁻¹
SMILES: COc1cc2c(cc1Cc1cccc(Cl)c1F)c(=O)c(C(=O)O)cn2[C@H](CO)C(C)C [EVG (Elvitegravir), Elvitegravir]

pIC50 [2]: 6.85 | times more potent than free parent drug (IC50 ratio) [2]: ~ 220 times | period of sustained drug release [4]: 30 days
SMILES: CC/C=C/C/C=C/C/C=C/C/C=C/C/C=C/C/C=C\CCC(=O)OCC(C(C)C)n1cc(C(=O)O)c(=O)c2cc(Cc3cccc(Cl)c3F)c(OC)cc21 (stereo not shown) [EVG-DHA, 6-(3-chloro-2-fluorobenzyl)-1-(1-(((4Z,7E,10E,13E,16E,19E)-docosa-4,7,10,13,16,19-hexaenoyl)oxy)-3-methylbutan-2-yl)-7-methoxy-4-oxo-1,4-dihydroquinoline-3-carboxylic acid]

SMILES: Nc1nc(=O)n([C@@H]2CS[C@H](CO)O2)cc1F [FTC (Emtricitabine), Emtricitabine]
pIC50 [2]: 4.76 | AUC(0-t) [3]: 127000 ng·h/mL | Cmax [3]: 41000 ng/mL | half-life [3]: 54.7 h | k el [3]: 3.61e-06 s⁻¹

pIC50 [2]: 5.86 | times more potent than free parent drug (IC50 ratio) [2]: ~ 12 times | period of sustained drug release [4]: 21 days
SMILES: CC/C=C/C/C=C/C/C=C/C/C=C/C/C=C/C/C=C/CCC(=O)OC[C@@H]1O[C@H](n2cc(F)c(N)nc2=O)CS1 [FTC-DHA, ((2R,5S)-5-(4-amino-5-fluoro-2-oxopyrimidin-1(2H)-yl)-1,3-oxathiolan-2-yl)methyl (4E,7E,10E,13E,16E,19E)-docosa-4,7,10,13,16,19-hexaenoate]

SMILES: C=C1[C@H](CO)[C@@H](O)C[C@@H]1n1cnc2c(=O)[nH]c(N)nc21 [entecavir]
active antiretroviral released within the first hour [5]: 15–41%

SMILES: CCCCCCCCCCCCCC(=O)OC[C@@H]1O[C@H](n2cc(F)c(N)nc2=O)CS1 [myristoylated FTC conjugate]
higher anti-HIV activity compared to FTC alone [6]: 24 times
